Data as given in paper PMC9064899 (The FEBS journal, 2021).
Residue numbers refer to the chain shown, from its start.

Legend:
UBIAD1 D240A = biological target: T1, UBIAD1 D240A (Homo sapiens, UniProt Q9Y5Z9, D240A); assay: Cell-based UBIAD1 functional assay
T1 sequence (Q9Y5Z9 1-338 D240A): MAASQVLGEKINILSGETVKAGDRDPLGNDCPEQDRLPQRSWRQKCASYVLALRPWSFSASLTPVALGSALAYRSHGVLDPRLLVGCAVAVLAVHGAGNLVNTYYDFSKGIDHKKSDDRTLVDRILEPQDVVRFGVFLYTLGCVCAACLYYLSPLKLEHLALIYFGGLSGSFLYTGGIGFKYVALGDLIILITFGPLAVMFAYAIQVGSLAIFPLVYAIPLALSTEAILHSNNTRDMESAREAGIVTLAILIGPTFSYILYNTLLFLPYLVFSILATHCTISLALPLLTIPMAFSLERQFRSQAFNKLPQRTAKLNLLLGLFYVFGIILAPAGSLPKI
In short: (§1)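 Wild-type or mutant human UBIAD1 in pCI-neo was transiently transfected into Ubiad1-knockout FIXgla-PC/HEK293 cells (DMEM/F12, 10% FBS). […] After 24 h, carboxylated FIXgla-PC in the medium was measured by ELISA. Activity was normalized to wild type (100%), and EC50 came from a curve fit. Mean ± SD, n=3 independent experiments.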

UBIAD1 D240N = biological target: T2, UBIAD1 D240N (Homo sapiens, UniProt Q9Y5Z9, D240N); assay: Cell-based UBIAD1 functional assay
T2 sequence (Q9Y5Z9 1-338 D240N): T1 sequence (Q9Y5Z9 1-338 D240A) with A240N
In short: as §1

UBIAD1 D236E = biological target: T3, UBIAD1 D236E (Homo sapiens, UniProt Q9Y5Z9, D236E); assay: Cell-based UBIAD1 functional assay
T3 sequence (Q9Y5Z9 1-338 D236E): T1 sequence (Q9Y5Z9 1-338 D240A) with D236E, A240D
In short: as §1

UBIAD1 L67Q = biological target: T4, UBIAD1 L67Q (Homo sapiens, UniProt Q9Y5Z9, L67Q); assay: Cell-based UBIAD1 functional assay
T4 sequence (Q9Y5Z9 1-338 L67Q): T1 sequence (Q9Y5Z9 1-338 D240A) with L67Q, A240D
In short: as §1

UBIAD1 G177E = biological target: T5, UBIAD1 G177E (Homo sapiens, UniProt Q9Y5Z9, G177E); assay: Cell-based UBIAD1 functional assay
T5 sequence (Q9Y5Z9 1-338 G177E): T1 sequence (Q9Y5Z9 1-338 D240A) with G177E, A240D
In short: as §1

UBIAD1 G177R = biological target: T6, UBIAD1 G177R (Homo sapiens, UniProt Q9Y5Z9, G177R); assay: Cell-based UBIAD1 functional assay
T6 sequence (Q9Y5Z9 1-338 G177R): T1 sequence (Q9Y5Z9 1-338 D240A) with G177R, A240D
In short: as §1

[1] = tested on: UBIAD1-deficient FIXgla-PC/HEK293 reporter cells; assay: VKD carboxylation of FIXgla-PC supported by K vitamins in UBIAD1-knockout cells; type: cell-based, human; details: UBIAD1-deficient (knockout) FIXgla-PC/HEK293 cells
In short: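 Ubiad1-knockout FIXgla-PC/HEK293 reporter cells were cultured for 24 h with increasing concentrations of vitamin K1, MK-4, vitamin K3, or menaquinones with 1–4 or 7 isoprene units. K vitamin stocks were made in polyethoxylated castor oil. Carboxylated FIXgla-PC was determined by ELISA, and half-maximal stimulation concentration (EC50) came from curve fitting. Mean ± SD.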

## CC1=CC(=O)c2ccccc2C1=O [vitamin K3, menadione]
UBIAD1 D240A
  EC50: 64 ± 10.5 nM
UBIAD1 D240A; D240A, 1 μM vitamin K3
  Vitamin K-dependent carboxylation Activity ± SD: 85.6 ± 1.4%
UBIAD1 D240N
  EC50: 11.2 ± 1.5 nM
UBIAD1 D240N; D240N, 1 μM vitamin K3
  Vitamin K-dependent carboxylation Activity ± SD: 107.8 ± 2.5%
UBIAD1 D236E
  EC50: 22.6 ± 2.2 nM
UBIAD1 D236E; D236E vs D236A
  EC50 value of vitamin K3 lower than that of D236A: 4 fold
UBIAD1 D236E; D236E vs WT
  increase of EC50 value of vitamin K3 vs wild-type: 6 fold
UBIAD1 D236E; D236E, 1 μM vitamin K3
  Vitamin K-dependent carboxylation Activity ± SD: 107.1 ± 4.9%
UBIAD1 L67Q
  EC50: 3.8 ± 0.8 nM
UBIAD1 L67Q; L67Q, 1 μM vitamin K3
  Vitamin K-dependent carboxylation Activity ± SD: 40.7 ± 2%
UBIAD1 G177E
  EC50: 3.7 ± 0.5 nM
UBIAD1 G177E; G177E, 1 μM vitamin K3
  Vitamin K-dependent carboxylation Activity ± SD: 117.1 ± 4.5%
UBIAD1 G177R
  EC50: 3 ± 0.3 nM
UBIAD1 G177R; G177R, 1 μM vitamin K3
  Vitamin K-dependent carboxylation Activity ± SD: 119.8 ± 1.2%
[1]
  support of VKD carboxylation of reporter protein: fails to carboxylate the reporter protein
